Measurements taken from ChEMBL document CHEMBL4480404, “Discovery of Lipophilic Bisphosphonates That Target Bacterial Cell Wall and Quinone Biosynthesis” (J Med Chem, 2019).
≈ marks a conversion by molar mass, not a printed value. Calls of active or inactive are those of the source. No cut-off for these calls is given here.

Experiments:
Clostridioides difficile [1] = experiment: Antibacterial activity against Clostridioides difficile ATCC 1870 after 48 hrs; assay type: functional; settings: ATCC 1870, 48 h
Procedure, shortened: (§1)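 Grown anaerobically 48 h at 37 °C on brain heart infusion agar supplemented with yeast extract, L-cysteine, vitamin K1 and hemin. Inoculum set to a 0.5 McFarland standard, then diluted in supplemented BHI broth to ~5 × 10^5 CFU/mL. Broth dilution over 64–0.5 μM, incubated anaerobically 48 h at 37 °C. MIC read visually as lowest concentration inhibiting growth.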

Bacillus subtilis [2] = experiment: Antibacterial activity against Bacillus subtilis (Ehrenberg) Cohn ATCC 6051 assessed as growth inhibition in presence of FPP after 12 hrs; assay type: functional, organism-based; settings: (Ehrenberg) Cohn ATCC 6051, 12 h
Procedure, shortened: (§2)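 Rescue format: log-phase B. subtilis in LB with rescue agent(s) at 50 µM each, alone or as pairwise combinations of UP, MK-4, FPP or HMBPP. Inhibitor diluted threefold across 12 wells from a 100 µM–1 mM start; 37 °C, 200 rpm, 12 h. Growth inhibition read as OD600; ED50-based fold-rescue; duplicate.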

[3] = target: T1, Farnesyl pyrophosphate synthase (Homo sapiens, UniProt P14324); experiment: Inhibition of human FPPS using IPP and GPP as substrate
T1 sequence (P14324 whole entry): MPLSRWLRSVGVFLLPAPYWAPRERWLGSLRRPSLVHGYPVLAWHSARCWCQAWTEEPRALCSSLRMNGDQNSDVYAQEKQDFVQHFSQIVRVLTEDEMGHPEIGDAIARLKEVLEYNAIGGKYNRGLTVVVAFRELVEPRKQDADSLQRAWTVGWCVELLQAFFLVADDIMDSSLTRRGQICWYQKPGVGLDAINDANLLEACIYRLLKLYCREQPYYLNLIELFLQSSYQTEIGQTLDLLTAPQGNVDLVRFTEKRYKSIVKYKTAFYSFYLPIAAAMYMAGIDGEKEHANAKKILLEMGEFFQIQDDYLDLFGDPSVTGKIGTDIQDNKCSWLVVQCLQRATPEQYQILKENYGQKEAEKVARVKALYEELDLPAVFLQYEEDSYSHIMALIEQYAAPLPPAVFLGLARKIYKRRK
Procedure, shortened: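 Expressed HsFPPS at 0.15 μM with 50 μM IPP and 50 μM GPP, 25°C, in 20 mM HEPES pH 7.5, 150 mM NaCl, 500 μM MgCl2. Enzyme preincubated 30 min at room temperature with serially diluted compound. Continuous MESG/PNP phosphate-release read-out, with pyrophosphatase added. At least 3 runs on different days; pooled data fitted by nonlinear regression for IC50.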

Clostridioides difficile [4] = experiment: Antibacterial activity against Clostridioides difficile ATCC 43255 after 48 hrs; assay type: functional; settings: ATCC 43255, 48 h; procedure, shortened: as §1
[5] = target: T1, Farnesyl pyrophosphate synthase; experiment: Inhibition of human FPPS using IPP and GPP
Bacillus subtilis [6] = experiment: Antibacterial activity against Bacillus subtilis (Ehrenberg) Cohn ATCC 6051 assessed as growth inhibition in presence of MK7 after 12 hrs; assay type: functional, organism-based
Bacillus subtilis [7] = experiment: Antibacterial activity against Bacillus subtilis (Ehrenberg) Cohn ATCC 6051 assessed as growth inhibition in presence of decaprenyl phosphate after 12 hrs; assay type: functional, organism-based
Bacillus subtilis [8] = experiment: Antibacterial activity against Bacillus subtilis (Ehrenberg) Cohn ATCC 6051 assessed as growth inhibition in presence of FPP and UP after 12 hrs; assay type: functional, organism-based; settings: (Ehrenberg) Cohn ATCC 6051, 12 h; procedure, shortened: as §2
Bacillus subtilis [9] = experiment: Antibacterial activity against Bacillus subtilis (Ehrenberg) Cohn ATCC 6051 assessed as growth inhibition in presence of HMBPP after 12 hrs; assay type: functional, organism-based; settings: (Ehrenberg) Cohn ATCC 6051, 12 h; procedure, shortened: as §2
Bacillus subtilis [10] = experiment: Antibacterial activity against Bacillus subtilis (Ehrenberg) Cohn ATCC 6051 in absence of fetal bovine serum after 12 hrs; assay type: functional; settings: (Ehrenberg) Cohn ATCC 6051, 12 h, read-out: ED50 (the source's name)
Procedure, shortened: (§3)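 Log-phase B. subtilis diluted 500-fold into LB containing 0%, 4% or 10% fetal bovine serum. Inhibitor threefold serially diluted across 12 wells from a 100 µM–1 mM start; incubated 12 h at 37 °C with 200 rpm shaking; growth inhibition by OD600.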

Bacillus subtilis [11] = experiment: Antibacterial activity against Bacillus subtilis (Ehrenberg) Cohn ATCC 6051 in presence of 10% fetal bovine serum after 12 hrs; assay type: functional; settings: (Ehrenberg) Cohn ATCC 6051, 12 h, read-out: ED50 (the source's name); procedure, shortened: as §3
[12] = Growth inhibition of HEK293 cells after 24 hrs by MTT assay; assay type: cell-based; settings: human, read-out: ED50
Procedure, shortened: (§4)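 HEK293 cells in DMEM (4.5 g/L glucose) with 10% FBS and 1% penicillin-streptomycin, seeded at 10⁵ cells/mL. Inhibitor from 10 mM stock diluted threefold across 10 wells; 37 °C for 24 or 96 h.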

Bacillus subtilis [13] = experiment: Antibacterial activity against Bacillus subtilis (Ehrenberg) Cohn ATCC 6051 assessed as growth inhibition in presence of HMBPP and MK4 after 12 hrs; assay type: functional, organism-based; settings: (Ehrenberg) Cohn ATCC 6051, 12 h; procedure, shortened: as §2
[14] = Growth inhibition of HEK293 cells after 96 hrs by MTT assay; assay type: cell-based; settings: human, read-out: ED50; procedure, shortened: as §4
[15] = Lipophilicity, log D of the compound at pH 7.4; assay type: physicochemical; settings: buffer
Staphylococcus aureus = experiment: Antibacterial activity against Staphylococcus aureus Newman after 12 hrs; assay type: functional; settings: read-out: ED50 (the source's name)
Procedure, shortened: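 Log-phase S. aureus culture in tryptic soy broth (OD600 ~0.3, then diluted 500-fold). Inhibitors two-fold serially diluted across 12 wells from a 100 µM–1 mM start; 37 °C, 200 rpm, 12 h; OD600 read for growth inhibition.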

[16] = system: Mycolicibacterium smegmatis; experiment: Antibacterial activity against Mycobacterium smegmatis MC2 155 ATCC 700084 after 48 hrs; assay type: functional; settings: MC2 155 ATCC 700084, 48 h, read-out: ED50 (the source's name)
Procedure, shortened: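 Culture grown 36–48 h, diluted 1000-fold in Middlebrook 7H9 with 10% ADC, 0.5% glycerol, 0.05% Tween 80; inhibitors started at 100 µM–1 mM, threefold serial dilution across 10 wells; 37 °C, 200 rpm, 48 h; OD600 read-out.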

Bacillus anthracis = experiment: Antibacterial activity against Bacillus anthracis Sterne after 12 hrs; assay type: functional; settings: read-out: ED50 (the source's name)
Bacillus subtilis [17] = experiment: Antibacterial activity against Bacillus subtilis (Ehrenberg) Cohn ATCC 6051 after 12 hrs; assay type: functional; settings: (Ehrenberg) Cohn ATCC 6051, 12 h, read-out: ED50 (the source's name)
Procedure, shortened: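 Log-phase LB culture (grown to OD600 ~0.3, then diluted 500-fold) exposed to two-fold serial dilutions of inhibitor starting at 100 µM–1 mM across 12 wells; 37 °C, 200 rpm shaking, 12 h. OD600 read and ED50 fitted; duplicate or triplicate.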

Candida albicans = experiment: microbe, parasite or virus in culture; assay type: functional; settings: CAI-4, 12 h, read-out: ED50 (the source's name)
[18] = Inhibition of Escherichia coli OPPS using IPP as substrate

SMILES: CC(C)CCCC(C)CCOc1ccc[n+](CC(P(=O)([O-])O)P(=O)(O)O)c1 (stereo unspecified)
- MIC (Clostridioides difficile [1]): 6.8 µg/mL (≈ 16.1 µM)
- IC50 (Bacillus subtilis [2]): 3.5 µg/mL
- IC50 [3]: 0.23 µM
- MIC (Clostridioides difficile [4]): 6.8 µg/mL (≈ 16.1 µM)
- IC50 [5]: 0.23 µM
- Activity (Bacillus subtilis [6]): Active
- Activity (Bacillus subtilis [7]): Active
- IC50 (Bacillus subtilis [8]): 8.9 µg/mL
- IC50 (Bacillus subtilis [9]): 2.1 µg/mL
- EC50 (Bacillus subtilis [10]): 1 µg/mL (≈ 2.36 µM)
- EC50 (Bacillus subtilis [11]): 1.7 µg/mL
- GI50 at 24 h [12]: 620 µM
- IC50 (Bacillus subtilis [13]): 8.9 µg/mL
- GI50 at 96 h [14]: 76 µM

SMILES: CCCCCCCCCCCCCc1ccc[n+](CC(P(=O)([O-])O)P(=O)(O)O)c1 (stereo unspecified)
- logD ([15]; read-out: logD): -3.65
- GI50 at 24 h [12]: 48 µM

SMILES: CC(C)CCCC(C)CCc1cnc(NCC(P(=O)(O)O)P(=O)(O)O)s1 (stereo unspecified)
- logD ([15]; read-out: logD): -2.12

SMILES: CCCCCCCCOc1cccc(C(=O)Nc2ccc(F)cc2C(=O)O)c1
- EC50 (Staphylococcus aureus): 3 to 8 µg/mL (≈ 7.74 to 20.6 µM)
- EC50 [16]: 3 to 8 µg/mL (≈ 7.74 to 20.6 µM)
- EC50 (Bacillus anthracis): 3 to 8 µg/mL (≈ 7.74 to 20.6 µM)
- EC50 (Bacillus subtilis [17]): 3 to 8 µg/mL (≈ 7.74 to 20.6 µM)
- EC50 (Candida albicans): > 50 µg/mL

SMILES: CC(C)CCCC(C)CCCn1cc[n+](CC(P(=O)([O-])O)P(=O)(O)O)c1 (stereo unspecified)
- logD [15]: -5.65
- GI50 at 24 h [12]: 440 µM

SMILES: CC(C)CCCC(C)c1cnc(NCC(P(=O)(O)O)P(=O)(O)O)s1 (stereo unspecified)
- logD ([15]; read-out: logD): -2.96

SMILES: CC(C)CCCC(C)CCSc1cc[n+](CC(P(=O)([O-])O)P(=O)(O)O)cc1 (stereo unspecified)
- logD [15]: -5.08
- GI50 at 24 h [12]: 1000 µM

SMILES: O=P([O-])(O)C(C[n+]1ccc(-c2ccc3oc4ccccc4c3c2)cc1)P(=O)(O)O (stereo unspecified)
- EC50 (Candida albicans): > 50 µg/mL

SMILES: CC(C)CCCC(C)CCOc1cc[n+](CC(P(=O)([O-])O)P(=O)(O)O)cc1 (stereo unspecified)
- IC50 [3]: 100 µM
- EC50 (Bacillus subtilis [10]): 5.7 µg/mL (≈ 13.5 µM)
- EC50 (Bacillus subtilis [11]): 28 µg/mL
- logD [15]: -5.82
- GI50 at 24 h [12]: ≥ 1000 µM
- GI50 at 96 h [14]: 800 µM

SMILES: CC(C)CCCC(C)CCOc1ccc[n+](CC(O)(P(=O)([O-])O)P(=O)(O)O)c1 (stereo unspecified)
- GI50 at 24 h [12]: 1100 µM

SMILES: CC(C)CCCC(C)CCc1csc(NCC(P(=O)(O)O)P(=O)(O)O)n1 (stereo unspecified)
- logD ([15]; read-out: logD): -2.36

SMILES: CC(C)CCCC(C)CCCC(C)CCOc1ccc[n+](CC(P(=O)([O-])O)P(=O)(O)O)c1 (stereo unspecified)
- logD ([15]; read-out: logD): -3.48

SMILES: CC(C)CCCC(C)CCCc1cc[n+](CC(P(=O)([O-])O)P(=O)(O)O)cc1 (stereo unspecified)
- EC50 (Bacillus subtilis [10]): 2.3 µg/mL (≈ 5.46 µM)
- EC50 (Bacillus subtilis [11]): 78 µg/mL
- logD [15]: -4.71
- GI50 at 24 h [12]: 700 µM
- GI50 at 96 h [14]: > 1000 µM

SMILES: O=P([O-])(O)C(Cn1cc[n+](CCCc2ccc(F)c(F)c2)c1)P(=O)(O)O (stereo unspecified)
- EC50 (Bacillus subtilis [10]): 26 µg/mL (≈ 63.4 µM)
- EC50 (Staphylococcus aureus): 30 µg/mL (≈ 73.1 µM)
- EC50 (Bacillus subtilis [11]): 38 µg/mL
- GI50 at 24 h [12]: 600 µM
- EC50 (Bacillus anthracis): > 100 µg/mL
- EC50 (Bacillus subtilis [17]): > 100 µg/mL
- EC50 (Candida albicans): 2 µg/mL (≈ 4.88 µM)

SMILES: CCCCCCCCCCOc1cccc(CC(O)(P(=O)(O)O)P(=O)(O)O)c1
- IC50 [18]: 11 µM
- IC50 [5]: 550 µM
